An excerpt weighted towards active compounds, which were near 3.1% of everything screened.
KCNQ1 pot: potentiates or activates the human KCNQ1 potassium channel; P51787; CHO-K1 KCNQ1, thallium flux FluxOR fluorescence; stronger effect = higher value; B-score at 10 µM; hit rate 0.35% among 310,000;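 active = fluorescence ratio B-score, a plate-corrected score, at least three library SD, with initial intensity B-score within 5 SD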
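assay system = CHO-K1 cells stably expressing KCNQ1 | medium = assay buffer, equal DMSO in all wells | timing = 37 °C overnight plating, 90-min dark dye load, 20-min compound pretreatment | measured by = kinetic FluxOR thallium fluorescence, 10-s 1-Hz baseline, 110-s post-stimulus read | measure = fluorescence change relative to baseline, converted to B score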
hERG protect: shields human hERG channel from block by proarrhythmic agents. Q12809. CHO-hERG, FluxOR thallium flux, dofetilide IC70 present. hit rate 0.51% among 310,000. activation (rescue from dofetilide block), less the hit threshold, % at 10 µM;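 active = activation above the mean of controls blocked by dofetilide plus 5 SD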;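 note: thallium influx through hERG after potassium depolarization seen as dye fluorescence rise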
KCNQ1 inh: inhibitors of human KCNQ1 potassium channel; CHO-K1 KCNQ1, FluxOR thallium flux fluorescence; stronger effect = higher value; B-score at 10 µM; hit rate 1.3% among 310,000; AID 2642;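 active = compounds whose thallium flux B-score, printed positive for inhibition, exceeds three library SD while starting fluorescence stays within three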;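 note: channel opened by potassium depolarization with thallium stimulus after 20 min compound exposure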
KCNK3 block: human KCNK3 channel inhibition, primary screen | B-score at 10 µM | CHO-KCNK3 thallium flux, FluxOR fluorescence; stronger effect = lower value | hit rate 0.84% among 340,000 | O14649;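 active = B-score under library mean minus 4 SD, starting fluorescence ratio at most library mean plus 5 SD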;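 note: more negative B-score means stronger inhibition of thallium flux through KCNK3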
KCNK9 inh: blocks the human KCNK9 two-pore domain potassium channel. HEK293 KCNK9, FluxOR thallium flux fluorescence; stronger effect = lower value. B-score at 10 µM. hit rate 1.2% among 310,000;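 active = ratio B-score over 3 SD below the library mean, with starting fluorescence within 5 SD of its mean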;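 note: negative B-score means less thallium flux so channel inhibition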
KCNK9 block conf: confirmation of human KCNK9 potassium channel inhibitors; shares compounds with KCNK9 inh; HEK293 KCNK9 cells, FluxOR thallium flux fluorescence; inhibition, % at 10 µM; hit rate 43% among 4,900; AID 492992;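 active = thallium signal inhibited by more than 5 SD of the compound-free buffer control wells, on both duplicate plates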
Kir2-1 spec: selectivity of KCNK9 modulators against mouse Kir2.1; AID 492993; hit rate 4% among 4,900; Kir2.1 cells, FluxOR thallium flux fluorescence; shares compounds with KCNK9 inh; inhibition, % at 10 µM;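 active = thallium signal drop more than 5 SD beyond the mean of the no-compound control wells, seen in both duplicate plates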;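 note: signal is fluorescence rise after thallium addition divided by baseline fluorescence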
HEK293 Tl ctr: second counter-screen for KCNK9 modulators: effect in non-induced cells; shares compounds with KCNK9 inh; non-induced KCNK9-HEK293, FluxOR thallium flux; inhibition, % at 10 µM; hit rate 40% among 4,900; AID 492997;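 active = thallium signal drop beyond 5 SD of the untreated control mean, on both duplicate plates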
Large screens that a line does not name were inactive (follow-up assays come after a bar, where shown).

S=c1[nH]nc(Cc2ccccc2)n1-c1cccc2ccccc12	none | KCNK9 block conf inactive | Kir2-1 spec inactive | HEK293 Tl ctr inactive
Cc1ccc(-c2csc(N3CCC(C(N)=O)CC3)n2)cc1	none (no result: KCNQ1 pot, hERG protect, KCNQ1 inh, KCNK9 inh)
CC(=O)c1ccc(C(=O)N2CCCC(C(=O)c3ccc(Cl)cc3)C2)s1 (configuration not stated)	none | KCNK9 block conf inactive | Kir2-1 spec inactive | HEK293 Tl ctr inactive
CCN(CC(=O)NCc1cccs1)C(=O)c1cccc(Cl)c1	none (no result: KCNQ1 pot, hERG protect, KCNQ1 inh, KCNK9 inh)
Nn1c(SCC(=O)Nc2ccc(Oc3ccccc3)cc2)nnc1C1CC1	none | KCNK9 block conf inactive | Kir2-1 spec inactive | HEK293 Tl ctr inactive
CN1CCC(N(C)CC(C)(C)NS(=O)(=O)c2ccccc2)CC1	none
O=C(Nc1nc(-c2cc(Cl)sc2Cl)cs1)c1ccccc1	KCNK9 inh -9.47 | KCNK9 block conf 33.5% | Kir2-1 spec inactive | HEK293 Tl ctr inactive
Cc1ccc2nc(-c3cccnc3)cc(C(=O)N3CCN(c4ccc([N+](=O)[O-])cc4)CC3)c2c1	none
COc1cc(C2=NOC(C(=O)NCc3cccnc3)C2)cc(OC)c1OC (configuration not stated)	KCNK9 inh -8.6 | KCNK9 block conf 26% | Kir2-1 spec inactive | HEK293 Tl ctr inactive
N#Cc1c(N2CCN(C(=O)c3ccccc3)CC2)nc(-c2ccccc2)c2c1CCCC2	none | KCNK9 block conf inactive | Kir2-1 spec inactive | HEK293 Tl ctr inactive
CS(=O)(=O)c1ccc(-n2nnc3ccccc32)c([N+](=O)[O-])c1	none
Cc1cccc(C)c1-n1c(C)cc(/C=N/NC(=O)CSc2ncccn2)c1C	KCNK9 inh -9.5 | KCNK9 block conf 50% | Kir2-1 spec inactive | HEK293 Tl ctr 28%
CCCCCN=C(N)N/N=C/c1c[nH]c2ccc(OC)cc12	KCNQ1 inh 7, KCNK9 inh -11.1 | KCNK9 block conf 66.0% | Kir2-1 spec 64.0% | HEK293 Tl ctr inactive
CCn1nc(C)c([N+](=O)[O-])c1C(=O)NNC(=O)c1ccc(Cl)cc1	none
CCCCCCCOC(=O)C[N+](C)(C)CCOC1CC2CCC1(C)C2(C)C (configuration not stated)	KCNQ1 inh 13, KCNK9 inh -11 | KCNK9 block conf 54% | Kir2-1 spec 73% | HEK293 Tl ctr 22%
COC(=O)c1ccc(NC(=O)c2cc(-c3ccncc3)nc3ccccc23)cc1	none (no result: KCNQ1 pot, hERG protect, KCNQ1 inh, KCNK9 inh)
COc1ccccc1OCC(=O)Nc1nonc1NC(=O)COc1ccccc1OC	none
CCc1nnc(NS(=O)(=O)c2ccc(NC(=O)c3ccc(C#N)cc3)cc2)s1	none
O=C1c2ccccc2C(=O)N1CCCCSc1nc2ccccc2o1	none | KCNK9 block conf inactive | Kir2-1 spec inactive | HEK293 Tl ctr inactive
CCOC(=O)c1ccc(NC(=S)Nc2ccccc2)cc1	none
O=C(Nc1cc(Sc2ccccn2)cc([N+](=O)[O-])c1)c1ccc(Cl)cc1	none
Cc1cc(C)n2nc(SCC(=O)N3CCCC(C)C3)nc2n1 (configuration not stated)	none (no result: KCNQ1 pot, hERG protect, KCNQ1 inh, KCNK9 inh)
Cc1csc2sc(-c3ccnc(SCC(=O)NCc4ccccc4)n3)c(C)c12	KCNK9 inh -9.2 | KCNK9 block conf inactive | Kir2-1 spec inactive | HEK293 Tl ctr 32%
Cc1cc(NC(=O)C(C)C)ncc1NC(=O)c1ccccn1	none | KCNK9 block conf inactive | Kir2-1 spec inactive | HEK293 Tl ctr inactive
Cc1cc2nc(CCN(C(=S)NCC3CCCO3)C3CCCC3)[nH]c2cc1C (configuration not stated)	none
O=C(COC(=O)c1ccccc1C(=O)c1ccccc1)Nc1ccc(SC(F)F)cc1	KCNK9 inh -11.7 | KCNK9 block conf inactive | Kir2-1 spec inactive | HEK293 Tl ctr 31.5%
CN(C)/C=C(/C#N)C(=O)c1cccc(Oc2ccc(C(C)(C)C)cc2)c1	none | KCNK9 block conf inactive | Kir2-1 spec inactive | HEK293 Tl ctr 42%
O=C(Nc1ccc2c(c1)OCO2)C1CC(=O)N(c2ccc(F)cc2)C1 (configuration not stated)	none
CN(C)c1oc(/C=C/c2cccs2)nc1S(=O)(=O)c1ccccc1	KCNK9 inh -8.11 | KCNK9 block conf 42.0% | Kir2-1 spec inactive | HEK293 Tl ctr inactive
Cc1cccc(NC(=O)CCSc2nnc(Cc3ccccc3)o2)c1	none | KCNK9 block conf inactive | Kir2-1 spec inactive | HEK293 Tl ctr inactive
